In brackets after ≈: the same amount, converted by molar mass. Activity calls are given as the source filed them. No cut-off for these calls is given here.
Assays:
Bacillus anthracis [1] = assay: Antimicrobial activity against Bacillus anthracis Sterne vegetative cells by broth microdilution method; assay type: functional
Brevibacillus brevis = assay: Antimicrobial activity against Bacillus brevis clinical isolate by broth microdilution method; assay type: functional
Method in brief: (§1)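 Broth microdilution. Log-phase cultures (5 × 10^5 CFU/ml) seeded in 96-well plates with compound from 0 to 20 µM or 1% DMSO control. Incubated at 37°C for 16 to 20 h. Growth read as absorbance at 600 nm.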

Bacillus licheniformis = assay: Antimicrobial activity against Bacillus licheniformis clinical isolate by broth microdilution method; assay type: functional
Priestia megaterium = assay: Antimicrobial activity against Bacillus megaterium clinical isolate by broth microdilution method; assay type: functional
Bacillus pumilus = assay: Antimicrobial activity against Bacillus pumilus clinical isolate by broth microdilution method; assay type: functional; method in brief: as §1
Bacillus anthracis [2] = assay: Antimicrobial activity against Bacillus anthracis Vollum clinical isolate by broth microdilution method; assay type: functional
Bacillus subtilis [3] = assay: Antimicrobial activity against Bacillus subtilis clinical isolate by broth microdilution method; assay type: functional
Staphylococcus aureus [4] = assay: Antimicrobial activity against Staphylococcus aureus ATCC 25923 by broth microdilution method; assay type: functional; method in brief: as §1
Staphylococcus aureus [5] = assay: Antimicrobial activity against Staphylococcus aureus by broth microdilution method; assay type: functional; method in brief: as §1
Enterococcus faecalis [6] = assay: Antimicrobial activity against Enterococcus faecalis clinical isolate by broth microdilution method; assay type: functional; method in brief: as §1
Enterococcus faecalis [7] = assay: Antimicrobial activity against Enterococcus faecalis 29212 clinical isolate by broth microdilution method; assay type: functional
[8] = test system: Mycolicibacterium smegmatis; assay: Antimicrobial activity against Mycobacterium smegmatis 19420 by broth microdilution method; assay type: functional; method in brief: as §1
[9] = test system: Mycolicibacterium smegmatis; assay: Antimicrobial activity against Mycobacterium smegmatis 35798 by broth microdilution method; assay type: functional; method in brief: as §1
[10] = test system: Mycolicibacterium smegmatis; assay: Antimicrobial activity against Mycobacterium smegmatis 700009 by broth microdilution method; assay type: functional; method in brief: as §1
Staphylococcus aureus [11] = assay: Antimicrobial activity against methicillin-resistant Staphylococcus aureus clinical isolate by broth microdilution method; assay type: functional
Staphylococcus aureus [12] = assay: Antimicrobial activity against methicillin-resistant Staphylococcus aureus 1094 by broth microdilution method; assay type: functional
Enterococcus faecium = assay: Antimicrobial activity against vancomycin-resistant Enterococcus faecium B42762 by broth microdilution method; assay type: functional
Enterococcus faecalis [13] = assay: Antimicrobial activity against vancomycin-resistant Enterococcus faecalis ATCC 51575 by broth microdilution method; assay type: functional
Escherichia coli = assay: Antimicrobial activity against Escherichia coli J53 clinical isolate by broth microdilution method; assay type: functional
Klebsiella pneumoniae = assay: Antimicrobial activity against Klebsiella pneumoniae 5657 by broth microdilution method; assay type: functional; method in brief: as §1
Pseudomonas aeruginosa = assay: Antimicrobial activity against Pseudomonas aeruginosa PAO1 by broth microdilution method; assay type: functional; method in brief: as §1
Yersinia pestis [14] = assay: Antimicrobial activity against Yersinia pestis by broth microdilution method; assay type: functional
Burkholderia mallei = assay: Antimicrobial activity against Burkholderia mallei ATCC 23344 by broth microdilution method; assay type: functional
[15] = test system: Burkholderia pseudomallei; assay: Antimicrobial activity against Burkholderia pseudomallei DD503 by broth microdilution method; assay type: functional
[16] = test system: Burkholderia thailandensis; assay: Antimicrobial activity against Burkholderia thailandensis by broth microdilution method; assay type: functional
Burkholderia cepacia = assay: Antimicrobial activity against Burkholderia cepacia clinical isolate by broth microdilution method; assay type: functional; method in brief: as §1
[17] = Cytotoxicity against human HeLa cells after 3 days by MTS assay in presence of 10% fetal calf serum; assay type: cell-based
Bacillus anthracis [18] = assay: Antimicrobial activity against Bacillus anthracis Ames by broth microdilution method in presence of 10% fetal calf serum; assay type: functional
Bacillus subtilis [19] = assay: Inhibition of DNA synthesis in Bacillus subtilis BD54 at 5 X MIC by [3H]thymidine incorporation assay; assay type: functional, organism-based
Method in brief: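 Precursors were [methyl-3H]thymidine (DNA), [5-3H]uridine (RNA), L-[4,5-3H]leucine (protein) and N-acetyl-D-[1-3H]glucosamine (cell wall). Samples taken over time, precipitated with equal volume of ice-cold 20% TCA, filtered on glass fibre, and counted. cpm plotted against time.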

Bacillus subtilis [20] = assay: Effect on bacterial membrane permeability in Bacillus subtilis BD54 upto 10 times MIC using DiSC3 fluorescent dye staining based fluorimetric assay; assay type: functional, organism-based
Method in brief: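 B. subtilis BD54 grown in LB to OD600 0.4–0.5, washed, and resuspended to OD600 0.1 in 5 mM HEPES pH 7.4 with 20 mM glucose. Loaded with 1 µM DiSC3(5) for 10 min at room temperature, then 100 mM KCl added. […] Fluorescence read at 5 min (ex 622, em 670 nm). DNP 200 µg/ml positive control; mean ± SD of 8 wells.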

Bacillus anthracis [21] = assay: Antibacterial activity against Bacillus anthracis Ames spores infected in C57BL/6 mouse assessed as mouse survival rate at 10 mg/kg, ip for 5 days every 6 hrs administered 6 hrs post bacterial challenge measured up to 20 days post infection; assay type: functional; details: route intraperitoneal
Yersinia pestis [22] = assay: Antibacterial activity against Yersinia pestis CO92 infected in C57BL/6 mouse assessed as protection against microbe-induced mortality at 10 mg/kg, ip for 5 days every 6 hrs administered 6 hrs post bacterial challenge measured after 15 days post infection; assay type: functional; details: route intraperitoneal
Staphylococcus aureus [23] = assay: Antibacterial activity against Staphylococcus aureus Smith infected in Swiss Webster mouse assessed as assessed as protection against microbe-induced mortality at 10 mg/kg, iv administered as single dose 15 mins post bacterial challenge measured 48 hrs post infection; assay type: functional
Method in brief: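 Swiss Webster mice (n = 10/group) were challenged i.p. with 8.3 × 10^8 CFU. After 15 min they received a single i.v. dose in 10% dimethyl acetamide–5% dextrose in water (pH 4.0), alongside vehicle and daptomycin (10 mg/kg) controls. Survival was followed for 48 h.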

Bacillus anthracis [24] = assay: Protection against Bacillus anthracis Sterne spores induced cell death in mouse J774A1 cells assessed as live viable cells at 10 uM by Sytox green dye staining assay relative to untreated control; assay type: functional, J774.A1
Bacillus anthracis [25] = assay: Protection against Bacillus anthracis Sterne spores induced cell death in mouse J774A1 cells assessed as dead cells at 10 uM by Sytox green dye staining assay relative to untreated control; assay type: functional, J774.A1
[26] = Cytotoxicity against mouse J774A1 cells assessed as live viable cells at 10 uM by Sytox green dye staining assay relative to untreated control; assay type: cell-based, J774.A1; details: read-out: Activity
Method in brief: (§2)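 J774A.1 macrophages, not infected, treated with 1% DMSO control or compound at 10 µM. Sytox green (impermeant to live cells) added for 15 min at 37°C. Cells centrifuged, washed twice in complete medium containing antibiotics, and analysed by flow cytometry for percent live and dead cells.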

J774.A1 = assay: Cytotoxicity against mouse J774A1 cells assessed as dead cells at 10 uM by Sytox green dye staining assay relative to untreated control; assay type: cell-based; details: j774.a1, 10 µM; method in brief: as §2
Bacillus anthracis [27] = assay: Inhibition of spore germination in Bacillus anthracis Sterne spores at MIC after 4 hrs; assay type: functional, organism-based
Staphylococcus aureus [28] = assay: Antibacterial activity against MBX 1090 resistant Staphylococcus aureus NCTC8325 isolates selected on 10 to 12 days of serial passage through MBX 1090; assay type: functional
Method in brief: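 Eight independent S. aureus NCTC8325 cultures were grown with compound at 0.125× to 128× MIC. Each day, cells were passaged from the highest-concentration well still showing >50% of untreated growth, for up to 20 days. Colonies isolated from resistant cultures were confirmed by MIC assay.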

HeLa = assay: Effect on cell membrane integrity in human HeLa cells assessed as lactate dehydrogenase release at 32 times MIC against Staphylococcus aureus by CytoTox ONE homogenous membrane integrity assay; assay type: cell-based
Method in brief: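 Confluent HeLa cells in DMEM treated for 1 h with a range of compound concentrations, 1% DMSO final. […] LDH activity in the supernatant measured by a membrane-integrity kit.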

Bacillus anthracis [29] = assay: microbe, parasite or virus in culture; details: Ames
Bacillus anthracis [30] = assay: microbe, parasite or virus in culture; details: Ames; remark: listed apart in the source

`c1cc2cc(-c3ccc(-c4cc5ccc(C6=NCCN6)cc5[nH]4)cc3)[nH]c2cc1C1=NCCN1` showed an MIC (Bacillus anthracis [1]) of 0.7 µg/mL (≈ 1.57 µM), an MIC (Brevibacillus brevis) of 0.7 µg/mL (≈ 1.57 µM) and an MIC (Bacillus licheniformis) of 0.7 µg/mL (≈ 1.57 µM). For the same compound, the MIC (Priestia megaterium) was 0.3 µg/mL (≈ 0.675 µM), the MIC (Bacillus pumilus) was under 0.1 µg/mL and the MIC (Bacillus anthracis [2]) was 0.3 µg/mL (≈ 0.675 µM). The MIC (Bacillus subtilis [3]) was 0.2 µg/mL (≈ 0.45 µM), the MIC (Staphylococcus aureus [4]) was 0.1 µg/mL (≈ 0.225 µM) and the MIC (Staphylococcus aureus [5]) was 0.3 µg/mL (≈ 0.675 µM). It also gave an MIC (Enterococcus faecalis [6]) of 0.2 µg/mL (≈ 0.45 µM), an MIC (Enterococcus faecalis [7]) of 0.2 µg/mL (≈ 0.45 µM) and an MIC [8] of under 0.1 µg/mL. It also gave an MIC [9] of under 0.1 µg/mL, an MIC [10] of 0.1 µg/mL (≈ 0.225 µM) and an MIC (Staphylococcus aureus [11]) of 0.3 µg/mL (≈ 0.675 µM). The MIC (Staphylococcus aureus [12]) was 0.2 µg/mL (≈ 0.45 µM), the MIC (Enterococcus faecium) was under 0.1 µg/mL and the MIC (Enterococcus faecalis [13]) was 0.1 µg/mL (≈ 0.225 µM). The MIC (Escherichia coli) was 0.7 µg/mL (≈ 1.57 µM), the MIC (Klebsiella pneumoniae) was 3.8 µg/mL (≈ 8.55 µM) and the MIC (Pseudomonas aeruginosa) was 7.5 µg/mL (≈ 16.9 µM). The MIC (Yersinia pestis [14]) was 3.4 µg/mL (≈ 7.65 µM), the MIC (Burkholderia mallei) was 1.7 µg/mL (≈ 3.82 µM) and the MIC [15] was 1.7 µg/mL (≈ 3.82 µM). The MIC [16] was 21 µg/mL (≈ 47.2 µM), the MIC (Burkholderia cepacia) was over 20 µg/mL and the CC50 at 72 h [17] was 3 µg/mL. The MIC (Bacillus anthracis [18]) was 1.1 µg/mL, the inhibition (Bacillus subtilis [19]) was “Active” and the Activity (Bacillus subtilis [20]) was “Active”. The survival at 10 mg/kg (Bacillus anthracis [21]) was 100%, the survival at 10 mg/kg (Yersinia pestis [22]) was 90% and the survival at 10 mg/kg (Staphylococcus aureus [23]) was 80%. For the same compound, the Activity (Bacillus anthracis [24]) was 77%, the Activity (Bacillus anthracis [25]) was 22% and the viability at 10 µM [26] was 94%. The Activity (J774.A1) was 5%, the inhibition (Bacillus anthracis [27]) was “inactive” and the MIC (Staphylococcus aureus [28]) was “Active”. The Activity (HeLa) was “Non-toxic”, the MBC (Bacillus anthracis [29]) was 0.7 µg/mL (≈ 1.57 µM) and the MIC (Bacillus anthracis [29]) was 0.3 µg/mL (≈ 0.675 µM). The MBC (Bacillus anthracis [30]) was 0.4 µg/mL (≈ 0.9 µM).

— ChEMBL document CHEMBL1687745 (Antimicrob Agents Chemother, 2009)
